According to ChEMBL document CHEMBL2384906, “Biological activity, design, synthesis and structure activity relationship of some novel derivatives of curcumin containing sulfonamides” (Eur J Med Chem, 2013):
≈ marks a conversion by molar mass, not a printed value. Calls of active or inactive are those of the source. No cut-off for these calls is given here.

How the values were obtained:
Trichoderma viride [1] = experiment: Antifungal activity against Trichoderma viride MTCC 1107 assessed as zone of inhibition at 80 uM after 48 hrs by disc diffusion method; format: functional; conditions: MTCC 1107, 48 h, read-out: IZ
Procedure, shortened: (§1)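 Spores from 4-day potato dextrose agar cultures, suspended in sterile water at 1.5 × 10⁵ CFU/mL. 0.2 mL was spread on potato dextrose agar. 5 mm filter-paper discs soaked with test compound were laid on the lawn. Incubation was 48 h at 28 °C, then the inhibition zone was measured in mm. Fluconazole was the positive control and acetone the negative control.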

QG-56 = experiment: Cytotoxicity against human QG56 cells after 24 hrs by MTT assay; format: functional, cell-based
Procedure, shortened: (§2)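 The MTT assay seeded 5 × 10⁴ cells per well and grew them 24 h in RPMI 1640 with compound at 2.5–200 µM. Medium without cells was the blank and adriamycin the positive control. MTT was added for 4 h at 37 °C, formazan was solubilised, and absorbance was read at 570 nm. IC50 is the concentration that cuts viability 50% against untreated cells.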

HCT-116 = experiment: Cytotoxicity against human HCT116 cells after 24 hrs by MTT assay; format: functional, cell-based; procedure, shortened: as §2
Trichoderma viride [2] = experiment: Antifungal activity against Trichoderma viride MTCC 1107 assessed as zone of inhibition at 20 uM after 48 hrs by disc diffusion method; format: functional; conditions: MTCC 1107, 48 h, read-out: IZ; procedure, shortened: as §1
Salmonella typhi [3] = experiment: Antimicrobial activity against Salmonella typhi ATCC 23564 assessed as diameter of inhibition zone at 40 uM after 24 hrs by Kirby -Baur disc diffusion method; format: functional; conditions: Salmonella enterica subsp. enterica serovar Typhi
Aspergillus niger [4] = experiment: Antifungal activity against Aspergillus niger MTCC 1108 after 48 hrs; format: functional
Escherichia coli [5] = experiment: Antimicrobial activity against Escherichia coli ATCC 35218 assessed as diameter of inhibition zone at 40 uM after 24 hrs by Kirby -Baur disc diffusion method; format: functional; conditions: ATCC 35218, 24 h, read-out: DIZ
Procedure, shortened: (§3)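 Kirby-Bauer disc diffusion was used. Acetone stocks (160 µM) were serially doubled down to 80, 40 and 20 µM. 4 µL of each went onto 5 mm sterile paper discs, which were dried 30 min at 50 °C. Inoculum was 1.5 × 10⁸ CFU/mL diluted to 3 × 10² CFU/mL, and 50 µL was spread on Mueller-Hinton agar. After 24 h at 37 °C the inhibition-zone diameter was measured. Ciprofloxacin served as positive control.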

HepG2 = experiment: Cytotoxicity against human HepG2 cells after 24 hrs by MTT assay; format: functional, cell-based; procedure, shortened: as §2
Escherichia coli [6] = experiment: Antimicrobial activity against Escherichia coli ATCC 35218 assessed as diameter of inhibition zone at 20 uM after 24 hrs by Kirby -Baur disc diffusion method; format: functional; conditions: ATCC 35218, 24 h, read-out: DIZ; procedure, shortened: as §3
Aspergillus niger [7] = experiment: Antifungal activity against Aspergillus niger MTCC 1108 assessed as zone of inhibition at 80 uM after 48 hrs by disc diffusion method; format: functional; procedure, shortened: as §1
Bacillus cereus [8] = experiment: Antimicrobial activity against Bacillus cereus MTCC 7350 assessed as diameter of inhibition zone at 40 uM after 24 hrs by Kirby -Baur disc diffusion method; format: functional; procedure, shortened: as §3
Aspergillus flavus [9] = experiment: Antifungal activity against Aspergillus flavus MTCC 1021 after 48 hrs; format: functional
Salmonella typhi [10] = experiment: Antimicrobial activity against Salmonella typhi ATCC 23564 after 24 hrs by broth micro serial dilution method; format: functional, Salmonella enterica subsp. enterica serovar Typhi; conditions: Salmonella enterica, ATCC 23564, 24 h
Bacillus cereus [11] = experiment: Antimicrobial activity against Bacillus cereus MTCC 7350 assessed as diameter of inhibition zone at 80 uM after 24 hrs by Kirby -Baur disc diffusion method; format: functional; conditions: MTCC 7350, 24 h, read-out: DIZ; procedure, shortened: as §3
Mus musculus = experiment: Antiinflammatory activity in mouse assessed as inhibition of carrageenan-induced increase in paw volume at 200 mg/kg administered 1 hr prior to carrageenan challenge measured after 3 hrs relative to control; format: functional
Procedure, shortened: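 Mice were fasted 2 h and placed in groups of five. Controls received saline i.p. Phenylbutazone was given at 100 mg/kg i.p., curcumin at 200 mg/kg i.p., and derivatives at 200 mg/kg. After 1 h, 0.1 mL of 1% carrageenan in saline was injected subplantar into the right hind paw. Paw volume was followed by plethysmometer for 3 h, and % inhibition was calculated as (Vc − Vt)/Vc × 100.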

Escherichia coli [12] = experiment: Antimicrobial activity against Escherichia coli ATCC 35218 after 24 hrs by broth micro serial dilution method; format: functional; conditions: ATCC 35218, 24 h
Procedure, shortened: (§4)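 This was broth microdilution in autoclaved Mueller-Hinton broth. 150 µL of compound per well was serially diluted […], and 50 µL of test organism was added. Plates were incubated 24 h at 37 °C and optical density was read.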

Curvularia lunata [13] = experiment: Antifungal activity against Curvularia lunata MTCC 581 assessed as zone of inhibition at 20 uM after 48 hrs by disc diffusion method; format: functional; conditions: MTCC 581, 48 h, read-out: IZ; procedure, shortened: as §1
Trichoderma viride [14] = experiment: Antifungal activity against Trichoderma viride MTCC 1107 assessed as zone of inhibition at 40 uM after 48 hrs by disc diffusion method; format: functional; conditions: MTCC 1107, 48 h, read-out: IZ; procedure, shortened: as §1
Pseudomonas aeruginosa [15] = experiment: Antimicrobial activity against Pseudomonas aeruginosa ATCC 15499 after 24 hrs by broth micro serial dilution method; format: functional; conditions: ATCC 15499, 24 h; procedure, shortened: as §4
Curvularia lunata [16] = experiment: Antifungal activity against Curvularia lunata MTCC 581 after 48 hrs; format: functional; conditions: MTCC 581, 48 h
Pseudomonas aeruginosa [17] = experiment: Antimicrobial activity against Pseudomonas aeruginosa ATCC 15499 assessed as diameter of inhibition zone at 80 uM after 24 hrs by Kirby -Baur disc diffusion method; format: functional; procedure, shortened: as §3
Staphylococcus aureus [18] = experiment: Antimicrobial activity against Staphylococcus aureus ATCC 11632 after 24 hrs by broth micro serial dilution method; format: functional; conditions: ATCC 11632, 24 h; procedure, shortened: as §4
Salmonella typhi [19] = experiment: Antimicrobial activity against Salmonella typhi ATCC 23564 assessed as diameter of inhibition zone at 20 uM after 24 hrs by Kirby -Baur disc diffusion method; format: functional; conditions: Salmonella enterica subsp. enterica serovar Typhi
Escherichia coli [20] = experiment: Antimicrobial activity against Escherichia coli ATCC 35218 assessed as diameter of inhibition zone at 80 uM after 24 hrs by Kirby -Baur disc diffusion method; format: functional; conditions: ATCC 35218, 24 h, read-out: DIZ; procedure, shortened: as §3
Staphylococcus aureus [21] = experiment: Antimicrobial activity against Staphylococcus aureus ATCC 11632 assessed as diameter of inhibition zone at 80 uM after 24 hrs by Kirby -Baur disc diffusion method; format: functional; conditions: ATCC 11632, 24 h, read-out: DIZ; procedure, shortened: as §3
Staphylococcus aureus [22] = experiment: Antimicrobial activity against Staphylococcus aureus ATCC 11632 assessed as diameter of inhibition zone at 20 uM after 24 hrs by Kirby -Baur disc diffusion method; format: functional; procedure, shortened: as §3
Salmonella typhi [23] = experiment: Antimicrobial activity against Salmonella typhi ATCC 23564 assessed as diameter of inhibition zone at 80 uM after 24 hrs by Kirby -Baur disc diffusion method; format: functional, Salmonella enterica subsp. enterica serovar Typhi; conditions: Salmonella enterica, ATCC 23564, 24 h; read-out: DIZ
Bacillus cereus [24] = experiment: Antimicrobial activity against Bacillus cereus MTCC 7350 assessed as diameter of inhibition zone at 20 uM after 24 hrs by Kirby -Baur disc diffusion method; format: functional; procedure, shortened: as §3
Aspergillus flavus [25] = experiment: Antifungal activity against Aspergillus flavus MTCC 1021 assessed as zone of inhibition at 80 uM after 48 hrs by disc diffusion method; format: functional; procedure, shortened: as §1
Trichoderma viride [26] = experiment: Antifungal activity against Trichoderma viride MTCC 1107 after 48 hrs; format: functional; conditions: MTCC 1107, 48 h
Curvularia lunata [27] = experiment: Antifungal activity against Curvularia lunata MTCC 581 assessed as zone of inhibition at 80 uM after 48 hrs by disc diffusion method; format: functional; conditions: MTCC 581, 48 h, read-out: IZ; procedure, shortened: as §1
Staphylococcus aureus [28] = experiment: Antimicrobial activity against Staphylococcus aureus ATCC 11632 assessed as diameter of inhibition zone at 40 uM after 24 hrs by Kirby -Baur disc diffusion method; format: functional; conditions: ATCC 11632, 24 h, read-out: DIZ; procedure, shortened: as §3
HeLa = experiment: Cytotoxicity against human HeLa cells after 24 hrs by MTT assay; format: functional, cell-based; procedure, shortened: as §2
Curvularia lunata [29] = experiment: Antifungal activity against Curvularia lunata MTCC 581 assessed as zone of inhibition at 40 uM after 48 hrs by disc diffusion method; format: functional; conditions: MTCC 581, 48 h, read-out: IZ; procedure, shortened: as §1
Bacillus cereus [30] = experiment: Antimicrobial activity against Bacillus cereus MTCC 7350 after 24 hrs by broth micro serial dilution method; format: functional; conditions: MTCC 7350, 24 h; procedure, shortened: as §4

## COc1ccc(NS(=O)(=O)c2ccc(/N=N/c3c(/C=C/c4ccc(O)c(OC)c4)nn(-c4ccccc4)c3/C=C/c3ccc(O)c(OC)c3)cc2)nn1
Trichoderma viride [1]
  zone of inhibition at 80 µM: 19 mm
QG-56
  IC50: 100 µM
HCT-116
  IC50: Not Active
Trichoderma viride [2]
  zone of inhibition at 20 µM: 12 mm
Salmonella typhi [3]
  diameter of the inhibition zone (DIZ): inactive
Aspergillus niger [4]
  MIC: inactive
Escherichia coli [5]
  zone of inhibition at 40 µM: 9 mm
HepG2
  IC50: > 100 µM
Escherichia coli [6]
  zone of inhibition at 20 µM: 8 mm
Aspergillus niger [7]
  inhibition zone (IZ): inactive
Bacillus cereus [8]
  diameter of the inhibition zone (DIZ): inactive
Aspergillus flavus [9]
  MIC: inactive
Salmonella typhi [10]
  MIC: > 80 µM
Bacillus cereus [11]
  zone of inhibition at 80 µM: 9 mm
Mus musculus
  inhibition in vivo at 200 mg/kg: 45.1%
Escherichia coli [12]
  MIC: > 80 µM
Curvularia lunata [13]
  zone of inhibition at 20 µM: 12 mm
Trichoderma viride [14]
  zone of inhibition at 40 µM: 16 mm
Pseudomonas aeruginosa [15]
  MIC: > 80 µM
Curvularia lunata [16]
  MIC: 20 µM (≈ 14.6 µg/mL)
Pseudomonas aeruginosa [17]
  diameter of the inhibition zone (DIZ): inactive
Staphylococcus aureus [18]
  MIC: > 80 µM
Salmonella typhi [19]
  diameter of the inhibition zone (DIZ): inactive
Escherichia coli [20]
  zone of inhibition at 80 µM: 11 mm
Staphylococcus aureus [21]
  zone of inhibition at 80 µM: 9 mm
Staphylococcus aureus [22]
  diameter of the inhibition zone (DIZ): inactive
Salmonella typhi [23]
  zone of inhibition at 80 µM: 10 mm
Bacillus cereus [24]
  diameter of the inhibition zone (DIZ): inactive
Aspergillus flavus [25]
  inhibition zone (IZ): inactive
Trichoderma viride [26]
  MIC: 40 µM (≈ 29.3 µg/mL)
Curvularia lunata [27]
  zone of inhibition at 80 µM: 19 mm
Staphylococcus aureus [28]
  zone of inhibition at 40 µM: 7 mm
HeLa
  IC50: 50 µM
Curvularia lunata [29]
  zone of inhibition at 40 µM: 16 mm
Bacillus cereus [30]
  MIC: > 80 µM
